Measured values from ChEMBL document CHEMBL4196006, “Aryl thiosemicarbazones for the treatment of trypanosomatidic infections” (Eur J Med Chem, 2018).
Calls of active or inactive are those of the source. The rule behind the calls is not given here.

Legend:
[1] = Cytotoxicity against human THP1 cells assessed as viable cells at 100 uM after 72 hrs by MTT assay relative to control; format: cell-based, THP-1; conditions: read-out: Activity
Summary of the method: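 THP-1-derived macrophages exposed to compounds for 72 h, tested at 100 μM or in dose-response; viability read by MTT colorimetric assay.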

[2] = target: Aurora kinase B (Homo sapiens, UniProt Q96GD4); assay: Inhibition of recombinant full-length human aurora B kinase expressed in baculovirus system at 10 uM using MBP as substrate incubated for 45 mins by ADP-glo kinase assay; conditions: probe MBP
Summary of the method: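 Aurora B activity measured as ADP formation via coupled luciferase ADP-Glo luminescence; single-point at 10 μM, triplicate.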

[3] = system: Trypanosoma cruzi; assay: Antitrypanosomal activity against Trypanosoma cruzi amastigote form infected in human U2OS cells assessed as parasite growth inhibition at 50 uM after 72 hrs relative to control; format: functional; conditions: for inhibition of growth at 50 µM: read-out: GI
Summary of the method: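 U2OS monolayers grown for 24 h, then infected with tissue-derived trypomastigotes of T. cruzi Y strain. Compounds were added 24 h after infection at 50 μM (single-point) or in dose-response, with 72 h exposure. Plates were fixed, stained and analysed by high-content imaging; activity was normalized to infected and non-infected controls. Means of at least two experiments; benznidazole as reference.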

[4] = target: CYP2D6 (Homo sapiens, UniProt P10635); assay: Inhibition of human microsomal CYP2D6 expressed in baculovirus infected BTI-TN-5B1-4 cells at 10 uM incubated for 30 mins by luciferase assay relative to control; format: ADME
Summary of the method: (§1)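 CYP1A2, 2C9, 2C19, 2D6 and 3A4 in microsomes from baculovirus-infected insect cells, each with a P450-Glo luminogenic substrate. Inhibition read as loss of light; single-point at 10 μM, triplicate.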

[5] = Cytotoxicity against human WI38 cells assessed as growth inhibition at 10 uM after 48 hrs by CellTiter-Glo assay relative to control; values are per cent of control; conditions: WI38 cells
[6] = target: T1, Pteridine reductase, putative (Trypanosoma brucei) (UniProt Q581W1); assay: Inhibition of Trypanosoma brucei PTR1 at 50 uM using H2B as substrate in presence of NADPH by photometric analysis relative to control
T1 sequence (whole entry): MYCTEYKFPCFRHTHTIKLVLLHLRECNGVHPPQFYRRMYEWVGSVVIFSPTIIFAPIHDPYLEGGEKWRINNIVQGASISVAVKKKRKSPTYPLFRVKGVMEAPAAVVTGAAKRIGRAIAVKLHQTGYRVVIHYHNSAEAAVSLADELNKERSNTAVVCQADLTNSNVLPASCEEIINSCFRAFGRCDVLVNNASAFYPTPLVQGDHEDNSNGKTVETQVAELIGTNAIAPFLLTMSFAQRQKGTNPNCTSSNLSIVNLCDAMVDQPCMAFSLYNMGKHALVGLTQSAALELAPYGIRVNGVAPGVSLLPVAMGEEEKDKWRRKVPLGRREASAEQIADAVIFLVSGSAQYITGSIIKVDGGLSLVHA

[7] = Cytotoxicity against human A549 cells assessed as growth inhibition at 10 uM after 48 hrs by CellTiter-Glo assay relative to control; values are per cent of control; conditions: A549 cells
[8] = system: Trypanosoma brucei; assay: Antitrypanosomal activity against Trypanosoma brucei Lister 427 bloodstream form assessed as parasite growth inhibition at 50 uM after 72 hrs by SYBR Green assay relative to control; format: functional
[9] = system: Trypanosoma brucei; assay: Antitrypanosomal activity against Trypanosoma brucei Lister 427 bloodstream form at 10 uM after 72 hrs by resazurin dye-based assay relative to control; format: functional
[10] = target: CYP2C9 (Homo sapiens, UniProt P11712); assay: Inhibition of human microsomal CYP2C9 expressed in baculovirus infected BTI-TN-5B1-4 cells at 10 uM incubated for 30 mins by luciferase assay relative to control; format: ADME; summary of the method: as §1
[11] = Cytotoxicity against human 786-O cells assessed as inhibition of mitochondrial viability at 10 uM after 6 hrs by CMXRos staining based assay relative to control; format: cell-based, 786-0; conditions: read-out: INH
Summary of the method: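 Mitochondrial toxicity monitored by MitoTracker Red CMXRos uptake and high-content imaging; compound at 10 μM, triplicate.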

[12] = target: T2, Pteridine reductase 1 (Leishmania major) (UniProt Q01782); assay: Inhibition of Leishmania major PTR1 at 50 uM using H2B as substrate in presence of NADPH by photometric analysis relative to control
T2 sequence (whole entry): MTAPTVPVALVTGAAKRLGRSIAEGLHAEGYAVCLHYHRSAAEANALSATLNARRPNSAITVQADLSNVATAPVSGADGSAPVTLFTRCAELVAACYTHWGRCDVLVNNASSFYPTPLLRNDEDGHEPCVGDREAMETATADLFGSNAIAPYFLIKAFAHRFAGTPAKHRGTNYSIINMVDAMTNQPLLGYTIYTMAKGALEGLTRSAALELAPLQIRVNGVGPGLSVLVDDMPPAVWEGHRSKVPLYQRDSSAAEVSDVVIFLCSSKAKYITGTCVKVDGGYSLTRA

[13] = Cytotoxicity against human U2OS cells assessed as viable cells at 50 uM after 72 hrs by MTT assay relative to control; format: cell-based; conditions: read-out: Activity
[14] = system: Leishmania infantum; assay: Antileishmanial activity against Leishmania infantum amastigote form assessed as parasite growth inhibition at 50 uM after 72 hrs by steady-Glo reagent based assay relative to control; format: functional; conditions: read-out: GI
Summary of the method: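 Intramacrophage L. infantum amastigotes in THP-1-derived macrophages, tested at 50 μM or in dose-response. Plates held 72 h at 37 °C, 5% CO2. Medium was replaced by PBS, macrophages lysed, and parasites read by Steady-Glo luminescence. High-content imaging gave host cell number, infection ratio (infected/total cells) and parasites per infected cell. Values are means of at least two independent experiments.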

[15] = system: Trypanosoma brucei; assay: Potentiation of methotrexate-induced antitrypanosomal activity against Trypanosoma brucei Lister 427 bloodstream form at 10 uM after 72 hrs by resazurin dye-based assay relative to control; format: functional
[16] = target: T3, CYP1A2 (Homo sapiens, UniProt P05177); assay: Inhibition of human microsomal CYP1A2 expressed in baculovirus infected BTI-TN-5B1-4 cells at 10 uM incubated for 30 mins by luciferase assay relative to control; format: ADME; summary of the method: as §1
T3 sequence (P05177 whole entry): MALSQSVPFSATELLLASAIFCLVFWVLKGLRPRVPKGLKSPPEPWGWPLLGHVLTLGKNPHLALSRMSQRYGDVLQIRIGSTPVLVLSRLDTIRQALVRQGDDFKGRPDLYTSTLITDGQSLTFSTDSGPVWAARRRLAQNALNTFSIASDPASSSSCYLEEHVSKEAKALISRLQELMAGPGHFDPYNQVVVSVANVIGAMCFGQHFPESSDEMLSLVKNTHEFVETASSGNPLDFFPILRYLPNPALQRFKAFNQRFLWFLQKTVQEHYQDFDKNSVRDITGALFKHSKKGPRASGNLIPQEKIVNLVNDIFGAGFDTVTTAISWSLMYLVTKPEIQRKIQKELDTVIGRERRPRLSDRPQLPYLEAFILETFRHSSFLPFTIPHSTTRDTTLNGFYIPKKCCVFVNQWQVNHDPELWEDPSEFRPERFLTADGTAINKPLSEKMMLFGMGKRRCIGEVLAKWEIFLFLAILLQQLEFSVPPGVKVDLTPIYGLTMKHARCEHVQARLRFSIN

[17] = system: Trypanosoma brucei; assay: Potentiation of methotrexate-induced antitrypanosomal activity against Trypanosoma brucei Lister 427 bloodstream form at 10 uM after 72 hrs by resazurin dye-based assay; format: functional
[18] = target: CYP3A4 (Homo sapiens, UniProt P08684); assay: Inhibition of human microsomal CYP3A4 expressed in baculovirus infected BTI-TN-5B1-4 cells at 10 uM incubated for 30 mins by luciferase assay relative to control; format: ADME; summary of the method: as §1
[19] = target: CYP2C19 (Homo sapiens, UniProt P33261); assay: Inhibition of human microsomal CYP2C19 expressed in baculovirus infected BTI-TN-5B1-4 cells at 10 uM incubated for 30 mins by luciferase assay relative to control; format: ADME; summary of the method: as §1
[20] = target: hERG (KCNH2) (Homo sapiens, UniProt Q12809); assay: Inhibition of human ERG at 10 uM incubated for 2 hrs by fluorescence polarisation assay relative to control
Sequence of hERG (KCNH2) (Q12809 whole entry): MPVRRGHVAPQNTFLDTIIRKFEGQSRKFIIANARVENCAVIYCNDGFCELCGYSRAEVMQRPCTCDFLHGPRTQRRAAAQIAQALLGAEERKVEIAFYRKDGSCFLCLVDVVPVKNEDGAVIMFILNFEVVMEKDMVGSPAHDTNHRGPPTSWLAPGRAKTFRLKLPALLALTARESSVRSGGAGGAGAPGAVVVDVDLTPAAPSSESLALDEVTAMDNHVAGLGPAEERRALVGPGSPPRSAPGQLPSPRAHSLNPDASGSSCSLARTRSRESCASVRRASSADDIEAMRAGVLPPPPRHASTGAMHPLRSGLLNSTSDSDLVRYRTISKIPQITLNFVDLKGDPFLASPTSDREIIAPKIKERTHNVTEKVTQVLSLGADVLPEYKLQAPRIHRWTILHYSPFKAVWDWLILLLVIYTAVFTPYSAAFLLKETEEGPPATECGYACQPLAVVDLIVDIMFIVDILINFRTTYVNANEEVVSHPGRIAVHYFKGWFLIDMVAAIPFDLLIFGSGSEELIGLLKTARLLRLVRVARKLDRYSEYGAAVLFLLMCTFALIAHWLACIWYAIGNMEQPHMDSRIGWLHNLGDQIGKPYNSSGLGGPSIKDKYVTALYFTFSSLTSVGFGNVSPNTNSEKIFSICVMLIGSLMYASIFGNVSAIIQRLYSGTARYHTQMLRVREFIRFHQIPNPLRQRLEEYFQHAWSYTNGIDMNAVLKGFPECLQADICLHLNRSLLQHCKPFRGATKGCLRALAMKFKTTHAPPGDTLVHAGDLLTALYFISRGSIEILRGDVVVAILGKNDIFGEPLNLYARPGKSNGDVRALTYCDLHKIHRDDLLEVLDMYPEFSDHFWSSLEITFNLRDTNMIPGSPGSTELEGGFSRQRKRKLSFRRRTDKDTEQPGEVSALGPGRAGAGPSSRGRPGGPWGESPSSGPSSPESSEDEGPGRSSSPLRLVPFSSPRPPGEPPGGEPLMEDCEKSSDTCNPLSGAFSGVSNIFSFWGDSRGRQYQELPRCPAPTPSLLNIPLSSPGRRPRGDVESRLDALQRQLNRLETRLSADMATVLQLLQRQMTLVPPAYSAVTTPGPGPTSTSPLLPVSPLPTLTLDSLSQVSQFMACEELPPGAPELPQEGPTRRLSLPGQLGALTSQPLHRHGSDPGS

Sequence of CYP2D6 (P10635 whole entry): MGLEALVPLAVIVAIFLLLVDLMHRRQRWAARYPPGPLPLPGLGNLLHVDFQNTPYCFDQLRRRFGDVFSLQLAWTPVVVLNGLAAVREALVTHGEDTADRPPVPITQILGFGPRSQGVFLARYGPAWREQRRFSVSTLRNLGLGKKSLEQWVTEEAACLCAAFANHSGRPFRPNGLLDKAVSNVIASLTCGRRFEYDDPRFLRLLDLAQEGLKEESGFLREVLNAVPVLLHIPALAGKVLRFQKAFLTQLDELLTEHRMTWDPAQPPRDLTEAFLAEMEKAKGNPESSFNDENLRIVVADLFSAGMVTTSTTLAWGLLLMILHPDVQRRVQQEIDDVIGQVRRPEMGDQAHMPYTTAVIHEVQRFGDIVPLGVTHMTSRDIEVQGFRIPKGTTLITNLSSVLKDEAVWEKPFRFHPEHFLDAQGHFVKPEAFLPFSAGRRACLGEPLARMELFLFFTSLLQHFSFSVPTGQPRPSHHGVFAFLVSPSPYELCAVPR
Sequence of CYP2C19 (P33261 whole entry): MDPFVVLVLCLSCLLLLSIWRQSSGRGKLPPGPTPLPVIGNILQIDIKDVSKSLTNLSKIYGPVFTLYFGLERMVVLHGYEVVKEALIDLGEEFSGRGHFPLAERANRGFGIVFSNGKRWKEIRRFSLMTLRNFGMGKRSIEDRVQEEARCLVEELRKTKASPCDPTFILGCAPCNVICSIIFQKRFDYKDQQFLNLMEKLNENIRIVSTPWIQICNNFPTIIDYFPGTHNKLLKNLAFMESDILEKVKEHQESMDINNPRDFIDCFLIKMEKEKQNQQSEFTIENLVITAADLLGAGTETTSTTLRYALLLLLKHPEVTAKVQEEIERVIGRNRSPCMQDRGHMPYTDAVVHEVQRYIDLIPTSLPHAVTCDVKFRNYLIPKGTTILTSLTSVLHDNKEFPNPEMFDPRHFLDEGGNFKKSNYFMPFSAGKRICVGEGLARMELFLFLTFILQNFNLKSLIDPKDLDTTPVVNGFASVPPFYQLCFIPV
Sequence of Aurora kinase B (Q96GD4 whole entry): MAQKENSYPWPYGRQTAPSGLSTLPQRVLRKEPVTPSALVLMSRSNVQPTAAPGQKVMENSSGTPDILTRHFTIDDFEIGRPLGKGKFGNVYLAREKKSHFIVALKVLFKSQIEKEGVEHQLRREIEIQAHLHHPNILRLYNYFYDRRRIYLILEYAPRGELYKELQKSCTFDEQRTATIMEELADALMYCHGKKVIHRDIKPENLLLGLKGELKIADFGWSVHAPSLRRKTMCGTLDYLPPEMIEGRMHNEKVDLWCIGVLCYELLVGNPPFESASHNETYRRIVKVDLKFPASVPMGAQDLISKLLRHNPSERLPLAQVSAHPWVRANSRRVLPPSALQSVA
Sequence of CYP3A4 (P08684 whole entry): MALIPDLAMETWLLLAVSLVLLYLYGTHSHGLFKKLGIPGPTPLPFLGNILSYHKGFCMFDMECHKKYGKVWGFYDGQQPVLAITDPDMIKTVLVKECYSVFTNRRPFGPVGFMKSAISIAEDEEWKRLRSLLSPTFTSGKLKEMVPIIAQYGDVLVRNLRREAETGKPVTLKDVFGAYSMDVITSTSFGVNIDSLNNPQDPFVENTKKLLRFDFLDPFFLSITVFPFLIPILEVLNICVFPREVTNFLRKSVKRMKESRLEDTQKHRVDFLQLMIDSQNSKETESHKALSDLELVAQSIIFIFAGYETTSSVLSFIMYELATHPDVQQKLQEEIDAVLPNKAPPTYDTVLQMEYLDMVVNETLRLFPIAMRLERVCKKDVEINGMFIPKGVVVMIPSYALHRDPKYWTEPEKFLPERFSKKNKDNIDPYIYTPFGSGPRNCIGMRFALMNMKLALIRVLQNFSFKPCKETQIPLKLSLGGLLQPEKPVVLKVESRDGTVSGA
Sequence of CYP2C9 (P11712 whole entry): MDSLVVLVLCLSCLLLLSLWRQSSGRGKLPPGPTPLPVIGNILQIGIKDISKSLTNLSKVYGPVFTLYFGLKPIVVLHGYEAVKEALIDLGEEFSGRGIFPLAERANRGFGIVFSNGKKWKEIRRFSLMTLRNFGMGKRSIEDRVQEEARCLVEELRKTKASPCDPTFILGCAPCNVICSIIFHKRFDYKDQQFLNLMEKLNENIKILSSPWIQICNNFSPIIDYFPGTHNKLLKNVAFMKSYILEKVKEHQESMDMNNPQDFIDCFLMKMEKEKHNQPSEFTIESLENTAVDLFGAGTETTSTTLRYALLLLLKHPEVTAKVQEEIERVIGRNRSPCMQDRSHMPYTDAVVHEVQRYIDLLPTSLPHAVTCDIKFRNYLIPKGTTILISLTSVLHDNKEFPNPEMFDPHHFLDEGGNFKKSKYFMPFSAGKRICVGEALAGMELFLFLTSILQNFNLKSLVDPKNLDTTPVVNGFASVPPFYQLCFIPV

Compound: C/C(=N\NC(N)=S)c1ccc(O)cc1
- viability at 72 h, 100 µM [1]: 72.2%
- inhibition at 0.75 h, 10 µM [2]: -0.05%
- inhibition of growth at 50 µM [3]: 37%
- inhibition at 0.5 h, 10 µM [4]: -24.5%
- cell growth (% of control) at 48 h, 10 µM [5]: 101%
- inhibition [6]: 26.2%
- cell growth (% of control) at 48 h, 10 µM [7]: 126%
- growth inhibition (GI) [8]: inactive
- Activity [9]: 14.83%
- inhibition at 0.5 h, 10 µM [10]: -9.01%
- cytotoxicity at 6 h, 10 µM [11]: 5.9%
- inhibition [12]: 7.77%
- viability at 72 h, 50 µM [13]: 90.2%
- inhibition of growth at 50 µM [14]: 23.9%
- Activity [15]: 87.83%
- inhibition at 0.5 h, 10 µM [16]: -0.75%
- PF [17]: 2.25
- inhibition at 0.5 h, 10 µM [18]: -4.7%
- inhibition at 0.5 h, 10 µM [19]: -63.9%
- inhibition at 2 h, 10 µM [20]: 3.53%

Compound: Nc1nnc(-c2ccc(Cl)c(Cl)c2)s1
- inhibition of growth at 50 µM [3]: 23.4%

Compound: Nc1nnc(-c2cccc(Br)c2)s1
- inhibition of growth at 50 µM [3]: 41.6%

Compound: Nc1nnc(-c2ccc(-c3ccccc3)cc2)s1
- inhibition of growth at 50 µM [3]: 31.2%

Compound: Nc1nnc(-c2cccc(-c3ccc4c(c3)OCO4)c2)s1
- growth inhibition (GI) [3]: inactive

Compound: COc1ccc(-c2nnc(N)s2)cc1OC
- inhibition of growth at 50 µM [3]: 30.2%

Compound: Nc1nnc(/C=C/c2ccccc2)s1
- inhibition of growth at 50 µM [3]: 82%

Compound: Nc1nnc(-c2ccc(OCc3ccc(Cl)c(Cl)c3)cc2)s1
- inhibition of growth at 50 µM [3]: 14.5%

Compound: COc1cccc(OC)c1-c1nnc(N)s1
- inhibition of growth at 50 µM [3]: 27.1%

Compound: COc1ccc(-c2cccc(-c3nnc(N)s3)c2)cc1OC
- inhibition of growth at 50 µM [3]: 14.6%

Compound: NC(=S)N/N=C/c1ccc(O)c(O)c1
- inhibition at 0.75 h, 10 µM [2]: -12.2%
- inhibition at 0.5 h, 10 µM [4]: -9.48%
- inhibition [6]: 30.7%
- inhibition at 0.5 h, 10 µM [10]: -7.51%
- inhibition [12]: 56.5%
- inhibition at 0.5 h, 10 µM [16]: -6.6%
- inhibition at 0.5 h, 10 µM [18]: -7.74%
- inhibition at 0.5 h, 10 µM [19]: -49.1%
- inhibition at 2 h, 10 µM [20]: 4.17%

Compound: COc1ccc(/C=N/NC(N)=S)cc1OC
- inhibition at 0.75 h, 10 µM [2]: -7.72%
- inhibition at 0.5 h, 10 µM [4]: -20.5%
- inhibition [6]: 20.1%
- inhibition at 0.5 h, 10 µM [10]: -19.2%
- inhibition [12]: 20.7%
- inhibition at 0.5 h, 10 µM [16]: -9.14%
- inhibition at 0.5 h, 10 µM [18]: -24.4%
- inhibition at 0.5 h, 10 µM [19]: -30.2%
- inhibition at 2 h, 10 µM [20]: 4.1%

Compound: COc1ccccc1/C=N/NC(N)=S
- inhibition at 0.75 h, 10 µM [2]: -16.9%
- inhibition at 0.5 h, 10 µM [4]: -8.91%
- inhibition [6]: 5.67%
- inhibition at 0.5 h, 10 µM [10]: -19.8%
- inhibition [12]: 9.19%
- inhibition at 0.5 h, 10 µM [16]: 29.6%
- inhibition at 0.5 h, 10 µM [18]: -23.2%
- inhibition at 0.5 h, 10 µM [19]: -52.9%
- inhibition at 2 h, 10 µM [20]: 5.91%

Compound: COc1cc(-c2nnc(N)s2)cc(OC)c1OC
- growth inhibition (GI) [3]: inactive

Compound: Nc1nnc(-c2ccco2)s1
- growth inhibition (GI) [3]: inactive

Compound: COc1ccccc1-c1nnc(N)s1
- growth inhibition (GI) [3]: inactive

Compound: NC(=S)N/N=C/c1ccc(O)cc1
- inhibition at 0.75 h, 10 µM [2]: -5.27%
- inhibition at 0.5 h, 10 µM [4]: -3.36%
- inhibition [6]: 19.6%
- inhibition at 0.5 h, 10 µM [10]: -21.1%
- inhibition [12]: 18.2%
- inhibition at 0.5 h, 10 µM [16]: -5.15%
- inhibition at 0.5 h, 10 µM [18]: -24.4%
- inhibition at 0.5 h, 10 µM [19]: -42.9%
- inhibition at 2 h, 10 µM [20]: 7.48%

Compound: Nc1nnc(-c2cccc(-c3ccccc3)c2)s1
- growth inhibition (GI) [3]: inactive

Compound: COc1cc(/C=N/NC(N)=S)ccc1O
- inhibition at 0.75 h, 10 µM [2]: -0.27%
- inhibition at 0.5 h, 10 µM [4]: 22.2%
- inhibition [6]: 9.78%
- inhibition at 0.5 h, 10 µM [10]: -7.31%
- inhibition [12]: 9.85%
- inhibition at 0.5 h, 10 µM [16]: 7.06%
- inhibition at 0.5 h, 10 µM [18]: -9.76%
- inhibition at 0.5 h, 10 µM [19]: -20.3%
- inhibition at 2 h, 10 µM [20]: 6.07%

Compound: Nc1nnc(-c2ccc(O)c(O)c2)s1
- inhibition of growth at 50 µM [3]: 16.6%
